Measurements from ChEMBL document CHEMBL4732104, “Discovery of bardoxolone derivatives as novel orally active necroptosis inhibitors” (Eur J Med Chem, 2021).
Calls of active or inactive are those of the source. No cut-off for these calls is given here.

Experiments:
[1] = tested on: HT-29; experiment: Anti-necroptotic activity in human HT-29 cells assessed as inhibition of TNFalpha/SM-164/Z-VAD-fmk (TSZ)-induced necroptosis by measuring increase in cell viability at 10 uM measured after 12 hrs by celltiter-glo luminescent cell viability assay; type: functional, cell-based
Method in brief: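 HT-29 cells in DMEM with 10% FBS at 37 °C, 5% CO2. Test agents at 10 μM, then TSZ stimulation for 12 h. Viability read by CellTiter-Glo luminescence.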

[2] = tested on: L929; experiment: Anti-necroptotic activity in mouse L929 cells assessed as inhibition of TNFalpha/Z-VAD-fmk (TZ)-induced necroptosis by measuring increase in cell viability measured after 12 hrs by celltiter-glo luminescent cell viability assay; type: functional, cell-based; settings: L929, 12 h
Method in brief: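 Mouse L929 fibroblasts pretreated with test agent, then mouse TNF-α (20 ng/mL) plus z-VAD-fmk (20 μM). Incubation stated as 4 h in table footnote and 12 h in figure legend. CellTiter-Glo viability. EC50 ± SD from at least three independent repeats.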

[3] = tested on: HT-29; experiment: Anti-necroptotic activity in human HT-29 cells assessed as inhibition of TNFalpha/SM-164/Z-VAD-fmk (TSZ)-induced necroptosis by measuring increase in cell viability measured after 12 hrs by celltiter-glo luminescent cell viability assay; type: functional, cell-based; settings: for EC50: HT-29, 12 h
Method in brief: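 HT-29 cells pretreated with test agent across a concentration range, then TNF-α (20 ng/mL), Smac mimetic (10 nM) and z-VAD-fmk (20 μM) for 12–16 h. CellTiter-Glo viability. EC50 ± SD from at least three independent experiments.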

[4] = tested on: HT-29; experiment: Anti-necroptotic activity in human HT-29 cells assessed as inhibition of TNFalpha/SM-164/Z-VAD-fmk (TSZ)-induced necroptosis by measuring cell viability at 10 uM preincubated for 30 mins followed by TSZ stimulation and measured after 16 hrs by celltiter-glo luminescent cell viability assay relative to control; type: functional; settings: time 16.5 hrs
Method in brief: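 HT-29 cells in DMEM with 10% FBS, 37 °C, 5% CO2. Compound pretreatment 30 min, then TNF-α 20 ng/mL, Smac mimetic and z-VAD-fmk 20 μM for 16 h. Viability by CellTiter-Glo luminescence, normalised to untreated control cells.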

[5] = tested on: HT-29; experiment: Anti-necroptotic activity in human HT-29 cells assessed as inhibition of TNFalpha/SM-164/Z-VAD-fmk (TSZ)-induced necroptosis by measuring reduction in cell swelling at 5 uM preincubated for 30 mins followed by TSZ stimulation and measured after 12 hrs by phase contrast microscopic analysis; type: functional, cell-based; settings: time 12.5 hrs
Method in brief: (§1)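 HT-29 cells pretreated with DMSO or compound, then stimulated with TNF-α, Smac mimetic and z-VAD-fmk for 12 h. Necrotic morphology (swelling, membrane rupture) viewed by phase contrast microscopy at 200×.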

[6] = tested on: HT-29; experiment: Protection against TNFalpha/SM-164 (TS)-induced apoptosis in human HT-29 cells assessed as increase in cell viability at 0.08 to 10 uM measured after 20 hrs by celltiter-glo luminescent cell viability assay; type: functional, cell-based; settings: dose 0.08-10 µM
Method in brief: (§2)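 HT-29 apoptosis induced by TNF-α 20 ng/mL plus Smac mimetic (20 h), or by TNF-α plus cycloheximide (24 h), with graded compound concentrations. Viability read by CellTiter-Glo luminescence; means ± S.D. of three independent experiments.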

[7] = tested on: HT-29; experiment: Anti-necroptotic activity in human HT-29 cells assessed as inhibition of TNFalpha/SM-164/Z-VAD-fmk (TSZ)-induced necroptosis by measuring reduction in plasma membrane rupture at 5 uM preincubated for 30 mins followed by TSZ stimulation and measured after 12 hrs by phase contrast microscopic analysis; type: functional, cell-based; settings: time 12.5 hrs; method in brief: as §1
[8] = tested on: HT-29; experiment: Cytotoxicity against human HT-29 cells assessed as reduction in cell viability at 10 uM by MTT assay; type: cell-based; settings: ht-29, 10 µM
[9] = tested on: HT-29; experiment: Protection against TNFalpha/cycloheximide (TC)-induced apoptosis in human HT-29 cells assessed as increase in cell viability at 0.08 to 10 uM measured after 24 hrs by celltiter-glo luminescent cell viability assay; type: functional, cell-based; settings: dose 0.08-10 µM; method in brief: as §2
[10] = tested on: HT-29; experiment: Anti-necroptotic activity in human HT-29 cells assessed as inhibition of TNFalpha/cycloheximide/Z-VAD-fmk (TCZ)-induced necroptosis by measuring increase in cell viability measured after 16 hrs by celltiter-glo luminescent cell viability assay; type: functional, cell-based
[11] = tested on: Rattus norvegicus; experiment: Neuroprotective activity in middle cerebral artery occlusion-induced Sprague-Dawley rat model of ischemia-reperfusion injury assessed as reduction in cerebral infarct volume at 1 mg/kg by TTC staining based microscopic analysis relative to control; type: functional; parameters: scale not given: the % may be the effect or the level left

SMILES	EC50 [2] [µM]	EC50 [3] [µM]	also measured
CC(C)c1cc(C(=O)N2Cc3ccc(CN4CCN(C)CC4)cc3C2)c(O)cc1O			inhibition [1]: Active
CC1(C)CC[C@]2(C(=O)NCc3ccccc3)CC[C@]3(C)[C@H](C(=O)C=C4[C@@]5(C)C=C(C#N)C(=O)C(C)(C)[C@@H]5CC[C@]43C)[C@@H]2C1	1.03	1.63	
CC1(C)CC[C@]2(C(=O)O)CC[C@]3(C)[C@H](C(=O)C=C4[C@@]5(C)C=C(C#N)C(=O)C(C)(C)[C@@H]5CC[C@]43C)[C@@H]2C1 [BARDOXOLONE]	> 10	1.3	Activity [4]: >100%; Activity [5]: Active; Activity [6]: inactive; Activity [7]: Active; inhibition [3]: Dose-dependent effect; Activity [8]: Toxic; Activity [9]: inactive; inhibition [10]: Dose-dependent effect
CC1(C)CC[C@]2(C(=O)O)CC[C@]3(C)C(=CC[C@@H]4[C@@]5(C)CC[C@H](O)C(C)(C)[C@@H]5CC[C@]43C)[C@@H]2C1 [OLEANOLIC_ACID]		> 10	
CC1(C)CC[C@]2(C(=O)n3ccnc3)CC[C@]3(C)[C@H](C(=O)C=C4[C@@]5(C)C=C(C#N)C(=O)C(C)(C)[C@@H]5CC[C@]43C)[C@@H]2C1	1.46	2.1	
CCNC(=O)[C@]12CCC(C)(C)C[C@H]1[C@H]1C(=O)C=C3[C@@]4(C)C=C(C#N)C(=O)C(C)(C)[C@@H]4CC[C@@]3(C)[C@]1(C)CC2	4.15	1.38	
CC1(C)CC[C@]2(C(=O)n3cnc(-c4ccccn4)c3)CC[C@]3(C)[C@H](C(=O)C=C4[C@@]5(C)C=C(C#N)C(=O)C(C)(C)[C@@H]5CC[C@]43C)[C@@H]2C1	0.61	0.29	
COCCOC(=O)C1=C(C)NC(C)=C(C(=O)OC(C)C)C1c1cccc([N+](=O)[O-])c1 (stereo not drawn) [NIMODIPINE]			Activity [11]: 26.8%
C=CCNC1=C2C[C@@H](C)C[C@H](OC)[C@H](O)[C@@H](C)/C=C(\C)[C@H](OC(N)=O)[C@@H](OC)/C=C\C=C(/C)C(=O)NC(=CC1=O)C2=O			inhibition [1]: Active
Cc1ccc(Nc2nccc(N(C)c3ccc4c(C)n(C)nc4c3)n2)cc1S(N)(=O)=O [PAZOPANIB]			Activity [4]: >80%
CC1(C)CC[C@]2(C(=O)O)[C@H](O)C[C@]3(C)C(=CC[C@@H]4[C@@]5(C)CC[C@H](O)C(C)(C)[C@@H]5CC[C@]43C)[C@@H]2C1		> 10	
COC(=O)/C=C/C(=O)OC			inhibition [1]: inactive
CC1(C)CC[C@]2(C(=O)NCCNC(=O)OC(C)(C)C)CC[C@]3(C)[C@H](C(=O)C=C4[C@@]5(C)C=C(C#N)C(=O)C(C)(C)[C@@H]5CC[C@]43C)[C@@H]2C1	1.48	2.81	
COC(=O)[C@]12CCC(C)(C)C[C@H]1[C@H]1C(=O)C=C3[C@@]4(C)C=C(C#N)C(=O)C(C)(C)[C@@H]4CC[C@@]3(C)[C@]1(C)CC2 [BARDOXOLONE METHYL]	> 10	4.34	
CC1(C)CC[C@]2(C(=O)NC3CCCCC3)CC[C@]3(C)[C@H](C(=O)C=C4[C@@]5(C)C=C(C#N)C(=O)C(C)(C)[C@@H]5CC[C@]43C)[C@@H]2C1	> 10	1.3	
CC1(C)CC[C@]2(C(=O)N[C@@H]3CCCc4ccccc43)CC[C@]3(C)[C@H](C(=O)C=C4[C@@]5(C)C=C(C#N)C(=O)C(C)(C)[C@@H]5CC[C@]43C)[C@@H]2C1	0.82	1.91	
CC1(C)CC[C@]2(C(=O)N[C@H]3CCCc4ccccc43)CC[C@]3(C)[C@H](C(=O)C=C4[C@@]5(C)C=C(C#N)C(=O)C(C)(C)[C@@H]5CC[C@]43C)[C@@H]2C1	0.62	1.81	
CC1(C)CC[C@]2(NC(=O)C(C)(F)F)CC[C@]3(C)[C@H](C(=O)C=C4[C@@]5(C)C=C(C#N)C(=O)C(C)(C)[C@@H]5CC[C@]43C)[C@@H]2C1 [OMAVELOXOLONE]	5.25	1.41	
COC(=O)[C@@]12OC[C@]34[C@H]([C@@H](O)[C@@H]1O)[C@@]1(C)CC(=O)C(O)=C(C)[C@@H]1C[C@H]3OC(=O)[C@H](OC(=O)C=C(C)C)[C@@H]24			inhibition [1]: inactive
